# The source made the active and inactive calls.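 Rule for the calls: active = compounds blocking at least half of the virus-caused cell damage in the dose series; inactive = the rest.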
# Tested on: HEp-2 RSV Long CPE inhibition, luminescence
# Assay: inhibitors of RSV-induced HEp-2 cell death – RSV Long, synthesized compounds, set 5, dose response (AID 493088)
# In short: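 Assay system – RSV Long-infected HEp-2 cells · Probe or stimulus – RSV Long, MOI 0.45 · Compound – 8 doses, 1:2 steps, 0.39–50 µM, 0.5% DMSO · Times – 6-day incubation of infected, compound-treated cells at 37 °C · Detection – luminescent CPE signal · Evaluation – % CPE inhibition versus cell-only and virus-only wells, plus IC50 · Control set – cell-only and virus-only wells · Replication – triplicates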
row,SMILES,IC50
1,Cc1ncccc1NC(=O)[C@@H]1CCCN1S(=O)(=O)c1cccc2cccnc12,> 50 µM (inactive)
2,CCc1ccccc1NC(=O)[C@@H]1CCCN1S(=O)(=O)c1cccc2cccnc12,16.2 µM
3,COCCCNC(=O)c1ccc(Cn2c(=O)c3ccccc3n(Cc3ccc(C)cc3)c2=O)cc1,1.71 µM
4,CCOC(=O)c1ccc2[nH]c3c(c2c1)CN(C)CC3,28.4 µM
5,CC(=O)c1ccccc1NC(=O)[C@@H]1CCCN1S(=O)(=O)c1cccc2cccnc12,> 50 µM (inactive)

# Reference: PubChem BioAssay AID493088 (Southern Research Specialized Biocontainment Screening …, 2011)
